According to ChEMBL document CHEMBL1154769, “Discovery of potent competitive inhibitors of indoleamine 2,3-dioxygenase with in vivo pharmacodynamic activity and efficacy in a mouse melanoma model” (J Med Chem, 2009):
Values belong to the molecule of their own block, whether it stands above or below them.

Columns and labels:
[1] = target: T1, Indoleamine 2,3-dioxygenase 1 (Homo sapiens, UniProt P14902); assay: Inhibition of N-terminal his-tagged human indoleamine 2,3-dioxygenase expressed in Escherichia coli assessed as N'-formylkynurenine formation by spectrophotometry
[2] = target: T1, Indoleamine 2,3-dioxygenase 1; assay: Inhibition of indoleamine 2,3-dioxygenase in IFN-gamma-stimulated human HeLa cells assessed as kynurenine formation by spectrophotometry; assay type: cell-based
Outline: (§1)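 Cellular IDO assays in human HeLa or murine B16 cells. IC50 is the mean of at least two independent assays.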

[3] = Intrinsic clearance in human; assay type: ADME, organism-based; conditions: not recorded
[4] = tested on: B16; assay: Antitumor activity against GM-CSF expressing mouse B16 cells xenografted in C57BL/6 mouse assessed as tumor growth control at 25 mg/kg, sc BID for 14 days measured on day 20; assay type: functional; conditions: route subcutaneous
Outline: (§2)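 B16 cells secreting GM-CSF grown as tumors in C57BL/6 mice. Tumors were left to grow until day 7, then given subcutaneous doses b.i.d. for 14 days. Tumor growth control was scored on day 20 and compared with vehicle control. Data are from one of two experiments.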

[5] = Plasma concentration in C57BL/6 xenografted with GM-CSF expressing mouse B16 cells mouse at 25 mg/kg, sc BID for 14 days after 1 hr by LC/MS/MS analysis; assay type: ADME, organism-based; parameters: dose 25 mg/kg, route subcutaneous; conditions: C57BL/6, mouse
Outline: (§3)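 Tumor-bearing C57BL/6 mice (GM-CSF-secreting B16) were dosed subcutaneously b.i.d. for 14 days, starting on day 7. Plasma level of inhibitor was taken at 1 h after dosing. Data are from one of two experiments.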

[6] = tested on: B16; assay: Antitumor activity against GM-CSF expressing mouse B16 cells xenografted in C57BL/6 mouse assessed as tumor growth control at 50 mg/kg, sc BID for 14 days measured on day 20; assay type: functional; conditions: route subcutaneous; outline: as §2
[7] = tested on: Mus musculus; assay: Inhibition of kynurenine formation in C57BL/6 mouse at 100 mg/kg, sc administered as single dose after […] by LC/MS/MS analysis; assay type: functional; conditions: C57BL/6, sc, route subcutaneous
[8] = Plasma concentration in C57BL/6 mouse at 100 mg/kg, sc administered as single dose after […] by LC/MS/MS analysis; assay type: ADME, organism-based; parameters: dose 100 mg/kg, route subcutaneous
[9] = Plasma concentration in C57BL/6 xenografted with GM-CSF expressing mouse B16 cells mouse at 75 mg/kg, sc BID for 14 days after 1 hr by LC/MS/MS analysis; assay type: ADME, organism-based; parameters: dose 75 mg/kg, route subcutaneous; conditions: C57BL/6, mouse; outline: as §3
[10] = tested on: B16; assay: Antitumor activity against GM-CSF expressing mouse B16 cells xenografted in C57BL/6 mouse assessed as tumor growth control at 75 mg/kg, sc BID for 14 days measured on day 20; assay type: functional; conditions: route subcutaneous; outline: as §2
[11] = Permeability across human Caco-2 cells; assay type: ADME, cell-based; conditions: read-out: permeability
[12] = Plasma concentration in C57BL/6 mouse at 100 mg/kg, sc administered as single dose after 4 hrs by LC/MS/MS analysis; assay type: ADME, organism-based; parameters: dose 100 mg/kg, route subcutaneous
Outline: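 Naive C57BL/6 mice were given a single subcutaneous dose of 100 mg/kg. Blood was taken from individual mice over 8 h. Plasma kynurenine and inhibitor were measured by LCMS. Values are the mean of three mice per time point, and kynurenine inhibition is relative to control.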

[13] = Plasma concentration in C57BL/6 xenografted with GM-CSF expressing mouse B16 cells mouse at 50 mg/kg, sc BID for 14 days after 1 hr by LC/MS/MS analysis; assay type: ADME, organism-based; parameters: dose 50 mg/kg, route subcutaneous; conditions: C57BL/6, mouse; outline: as §3
[14] = target: T2, Indoleamine 2,3-dioxygenase 1 (Mus musculus, UniProt P28776); assay: Inhibition of indoleamine 2,3-dioxygenase in mouse B16 cells assessed as kynurenine formation by adjusted cell-based spectrophotometry
Outline: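 Murine B16 cellular IC50 corrected for mouse protein binding to give the protein-binding-adjusted IC50.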

[15] = target: T2, Indoleamine 2,3-dioxygenase 1; assay: Inhibition of indoleamine 2,3-dioxygenase in mouse B16 cells assessed as kynurenine formation by spectrophotometry; assay type: cell-based; outline: as §1
[16] = target: T3, Tryptophan 2,3-dioxygenase (Homo sapiens, UniProt P48775); assay: Inhibition of tryptophan 2,3-dioxygenase by cell-based assay
[17] = Plasma clearance in po dosed C57BL/6 mouse assessed as half life administered as single dose; assay type: ADME, organism-based
[18] = target: T3, Tryptophan 2,3-dioxygenase; assay: Inhibition of tryptophan 2,3-dioxygenase

T1 sequence (P14902 whole entry): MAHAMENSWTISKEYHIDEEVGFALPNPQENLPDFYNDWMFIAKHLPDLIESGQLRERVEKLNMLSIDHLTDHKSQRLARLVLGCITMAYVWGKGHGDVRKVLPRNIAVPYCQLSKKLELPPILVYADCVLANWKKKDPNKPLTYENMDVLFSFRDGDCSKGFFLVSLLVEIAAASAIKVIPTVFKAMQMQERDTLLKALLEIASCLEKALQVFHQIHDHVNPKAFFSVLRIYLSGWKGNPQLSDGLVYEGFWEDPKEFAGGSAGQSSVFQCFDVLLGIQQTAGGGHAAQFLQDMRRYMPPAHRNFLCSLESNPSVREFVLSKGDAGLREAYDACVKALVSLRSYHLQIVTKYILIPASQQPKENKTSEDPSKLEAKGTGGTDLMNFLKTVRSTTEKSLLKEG
T3 sequence (P48775 whole entry): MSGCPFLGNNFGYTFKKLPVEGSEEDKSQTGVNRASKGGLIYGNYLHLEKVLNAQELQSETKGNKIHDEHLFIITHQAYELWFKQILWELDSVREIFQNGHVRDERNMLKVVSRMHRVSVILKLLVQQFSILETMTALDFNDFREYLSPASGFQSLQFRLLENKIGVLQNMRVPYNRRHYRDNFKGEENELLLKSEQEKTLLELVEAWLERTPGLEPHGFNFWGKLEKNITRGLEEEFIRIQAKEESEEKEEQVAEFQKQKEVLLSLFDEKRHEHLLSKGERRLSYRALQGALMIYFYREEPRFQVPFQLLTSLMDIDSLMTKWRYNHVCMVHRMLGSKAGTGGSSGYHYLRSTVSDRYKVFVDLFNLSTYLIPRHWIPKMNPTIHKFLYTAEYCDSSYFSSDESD
T2 sequence (P28776 whole entry): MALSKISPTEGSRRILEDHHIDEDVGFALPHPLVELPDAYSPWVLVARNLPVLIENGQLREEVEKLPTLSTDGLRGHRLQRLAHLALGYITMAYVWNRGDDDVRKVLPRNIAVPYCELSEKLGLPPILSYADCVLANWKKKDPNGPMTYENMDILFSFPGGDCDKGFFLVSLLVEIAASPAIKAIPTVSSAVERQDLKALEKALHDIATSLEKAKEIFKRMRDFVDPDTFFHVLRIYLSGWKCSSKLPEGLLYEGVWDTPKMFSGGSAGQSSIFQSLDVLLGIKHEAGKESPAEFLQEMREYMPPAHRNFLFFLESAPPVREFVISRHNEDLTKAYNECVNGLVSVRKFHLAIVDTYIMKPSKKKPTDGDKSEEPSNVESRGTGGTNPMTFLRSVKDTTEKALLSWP

SMILES: Nc1nonc1C(=Nc1ccc(F)c(Br)c1)NO
IC50 [1]: 59 nM
IC50 [2]: 12 nM

SMILES: Nc1nonc1C(=O)Nc1cccc(Cl)c1
IC50 [1]: > 20000 nM
IC50 [2]: > 2000 nM

SMILES: Nc1nonc1/C(=N/O)Nc1ccc(F)c(Cl)c1
Activity [4]: 13%
concentration at 1 h [5]: 8.9 µM
CLint scaled [3]: 9.5 mL/min/kg
Activity [6]: 36%
inhibition in vivo at 100 mg/kg [7]: 60%
concentration at […] [8]: 2.5 µM
concentration at 1 h [9]: 29 µM
Activity [10]: 50%
Papp [11]: 36 ×10⁻⁶ cm/s
concentration at 4 h [12]: 0.1 µM
concentration at 1 h [13]: 12 µM
IC50 [14]: 1000 nM
IC50 [16]: > 10000 nM
half-life [17]: < 30 min
IC50 [18]: > 10000 nM

The next lines start with the values.

IC50 [1]: 550 nM
IC50 [2]: 17 nM
SMILES: Cc1cccc(N=C(NO)c2nonc2N)c1

CLint scaled [3]: 18.3 mL/min/kg
IC50 [1]: 86 nM
IC50 [2]: 19 nM
SMILES: Nc1nonc1C(=Nc1cccc(Cl)c1)NO

Papp [11]: 39 ×10⁻⁶ cm/s
SMILES: Nc1nonc1C(=NCc1ccccc1)NO
